Measurements reported in ChEMBL document CHEMBL4028845, “Design, Synthesis, and Properties of a Potent Inhibitor of Pseudomonas aeruginosa Deacetylase LpxC” (J Med Chem, 2017).
Converted amounts (≈) assume the structure as drawn. Blank lines part the entries; values can stand above or below the compound they belong to. The source made the active and inactive calls. The calls are words filed in the database; no cut-off is given here.

What was measured:
[1] = tested on: Pseudomonas aeruginosa; test: Antibacterial activity against Pseudomonas aeruginosa clinical isolate after 18 to 24 hrs; type: functional
[2] = molecular target: T1, UDP-3-O-acyl-N-acetylglucosamine deacetylase (Pseudomonas aeruginosa (strain ATCC 15692 / PAO1 / 1C / PRS 101 / LMG12228), UniProt P47205); test: Inhibition of Pseudomonas aeruginosa LpxC using UDP-3-O-(R-hydroxydecanoyl)-N-acetylglucosamine as substrate preincubated for 30 mins followed by substrate addition measured after 20 mins by LC-MS/MS analysis
T1 sequence (P47205 whole entry): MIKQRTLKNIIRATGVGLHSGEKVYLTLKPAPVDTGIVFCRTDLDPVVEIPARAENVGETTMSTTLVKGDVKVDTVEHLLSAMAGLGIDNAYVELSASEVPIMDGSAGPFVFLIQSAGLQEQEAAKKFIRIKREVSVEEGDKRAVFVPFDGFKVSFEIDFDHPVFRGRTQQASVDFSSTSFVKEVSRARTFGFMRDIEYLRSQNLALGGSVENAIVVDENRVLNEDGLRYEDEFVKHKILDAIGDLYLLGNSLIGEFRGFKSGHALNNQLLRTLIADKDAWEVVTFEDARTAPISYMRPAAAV

[3] = tested on: Pseudomonas aeruginosa; test: Antibacterial activity against mexAB-oprM deficient Pseudomonas aeruginosa K1119 after 18 to 24 hrs; type: functional
Outline: (§1)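 Broth MIC per CLSI guidelines in cation-adjusted Mueller Hinton broth. Compounds were dissolved and serially diluted in DMSO (carbapenems in water) before addition to plates. Incubation was at 37 °C for 18−24 h. MIC is the lowest concentration preventing visible growth. MIC50/MIC90 are the concentrations inhibiting 50% or 90% of isolates tested.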

[4] = tested on: Pseudomonas aeruginosa; test: Antibacterial activity against hypersusceptible Pseudomonas aeruginosa Z61 after 18 to 24 hrs; type: functional; outline: as §1
[5] = tested on: Pseudomonas aeruginosa; test: Antibacterial activity against Pseudomonas aeruginosa PAO1 K767 after 18 to 24 hrs; type: functional; outline: as §1
[6] = Cytotoxicity against human HepG2 cells assessed as reduction in cell viability after 72 hrs by WST1 assay; type: cell-based
Outline: (§2)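 Cells were grown and assayed in medium with 10% heat-inactivated FBS and exposed to compound for 72 h. Metabolic activity was read as WST-1 cleavage to formazan at A450, with puromycin as positive control. CC50 (50% reduction in viability) was calculated from dose-response curves.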

[7] = Cytotoxicity against human K562 cells assessed as reduction in cell viability after 72 hrs by WST1 assay; type: cell-based; outline: as §2
[8] = Solubility of the compound at pH 6.8 by high throughput screening assay; type: physicochemical; conditions: buffer, read-out: solubility
[9] = molecular target: Histone deacetylase 1 (Homo sapiens, UniProt Q13547); test: Inhibition of human HDAC1
[10] = Protein binding in rat plasma; type: ADME, cell-free; conditions: read-out: PPB (converted)
[11] = Protein binding in human plasma; type: ADME, cell-free; conditions: read-out: PPB (converted)
[12] = molecular target: Histone deacetylase 8 (Homo sapiens, UniProt Q9BY41); test: Inhibition of human HDAC8
[13] = molecular target: Histone deacetylase 2 (Homo sapiens, UniProt Q92769); test: Inhibition of human HDAC2
[14] = tested on: Klebsiella pneumoniae; test: Antibacterial activity against Klebsiella pneumoniae NB29018 after 18 to 24 hrs; type: functional; outline: as §1
[15] = molecular target: Histone deacetylase 11 (Homo sapiens, UniProt Q96DB2); test: Inhibition of human HDAC11
[16] = molecular target: Histone deacetylase 9 (Homo sapiens, UniProt Q9UKV0); test: Inhibition of human HDAC9
[17] = tested on: Burkholderia cepacia; test: Antibacterial activity against Burkholderia cepacia NB49016 after 18 to 24 hrs; type: functional; outline: as §1
[18] = tested on: Stenotrophomonas maltophilia; test: Antibacterial activity against Stenotrophomonas maltophilia NB55011 after 18 to 24 hrs; type: functional; outline: as §1
[19] = tested on: Pseudomonas aeruginosa; test: Antibacterial activity against Pseudomonas aeruginosa clinical isolate infected in iv dosed BalbC mouse neutropenic model assessed as concentration required to show bacterial stasis in lung administered as bid at 2 and 8 hrs post infection measured after 24 hrs
[20] = tested on: Pseudomonas aeruginosa; test: Antibacterial activity against Pseudomonas aeruginosa NB52001 after 18 to 24 hrs; type: functional; outline: as §1
[21] = molecular target: Histone deacetylase 5 (Homo sapiens, UniProt Q9UQL6); test: Inhibition of human HDAC5
[22] = tested on: Escherichia coli; test: Antibacterial activity against efflux pump deficient Escherichia coli after 18 to 24 hrs; type: functional
Outline: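 MIC per CLSI guidelines. Strains grown in cation-adjusted Mueller Hinton broth. Compounds dissolved in DMSO and serially diluted in DMSO (carbapenems in water) before addition to microtiter plates. Incubation at 37 °C for 18−24 h. MIC is the lowest concentration preventing visible growth.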

[23] = molecular target: Protein deacetylase HDAC6 (Homo sapiens, UniProt Q9UBN7); test: Inhibition of human HDAC6
[24] = tested on: Klebsiella aerogenes; test: Antibacterial activity against Enterobacter aerogenes NB24004 after 18 to 24 hrs; type: functional; outline: as §1
[25] = tested on: Pseudomonas aeruginosa; test: Antibacterial activity against Pseudomonas aeruginosa NB52096 after 18 to 24 hrs; type: functional; outline: as §1
[26] = Protein binding in mouse plasma; type: ADME, cell-free; conditions: read-out: PPB (converted)
[27] = molecular target: Histone deacetylase 7 (Homo sapiens, UniProt Q8WUI4); test: Inhibition of human HDAC7
[28] = molecular target: Histone deacetylase 3 (Homo sapiens, UniProt O15379); test: Inhibition of human HDAC3
[29] = molecular target: Histone deacetylase 4 (Homo sapiens, UniProt P56524); test: Inhibition of human HDAC4
[30] = molecular target: Polyamine deacetylase HDAC10 (Homo sapiens, UniProt Q969S8); test: Inhibition of human HDAC10
[31] = tested on: Escherichia coli; test: Antibacterial activity against Escherichia coli NB27047 after 18 to 24 hrs; type: functional; outline: as §1
[32] = tested on: Pseudomonas aeruginosa; test: Antibacterial activity against Pseudomonas aeruginosa ATCC 27853 in CD1 mouse thigh infection model assessed as reduction in bacterial burden in thigh at 160 to 320 mg/kg, iv administered at 2 hrs post infection measured after 24 hrs
[33] = tested on: Klebsiella oxytoca; test: Antibacterial activity against Klebsiella oxytoca NB30007 after 18 to 24 hrs; type: functional; outline: as §1
[34] = tested on: Acinetobacter baumannii; test: Antibacterial activity against Acinetobacter baumannii NB48015 after 18 to 24 hrs; type: functional; outline: as §1
[35] = tested on: Proteus mirabilis; test: Antibacterial activity against Proteus mirabilis NB32022 after 18 to 24 hrs; type: functional; outline: as §1
[36] = tested on: Pseudomonas aeruginosa; test: Antibacterial activity against Pseudomonas aeruginosa clinical isolate infected in iv dosed BalbC mouse neutropenic model assessed as concentration required to show reduction in bacterial burden in lung of 2 log below stasis administered as bid at 2 and 8 hrs post infection measured after 24 hrs
[37] = tested on: Alcaligenes; test: Antibacterial activity against Alcaligenes xylosus NB56002 after 18 to 24 hrs; type: functional; outline: as §1

Chain of Histone deacetylase 4 (P56524 whole entry): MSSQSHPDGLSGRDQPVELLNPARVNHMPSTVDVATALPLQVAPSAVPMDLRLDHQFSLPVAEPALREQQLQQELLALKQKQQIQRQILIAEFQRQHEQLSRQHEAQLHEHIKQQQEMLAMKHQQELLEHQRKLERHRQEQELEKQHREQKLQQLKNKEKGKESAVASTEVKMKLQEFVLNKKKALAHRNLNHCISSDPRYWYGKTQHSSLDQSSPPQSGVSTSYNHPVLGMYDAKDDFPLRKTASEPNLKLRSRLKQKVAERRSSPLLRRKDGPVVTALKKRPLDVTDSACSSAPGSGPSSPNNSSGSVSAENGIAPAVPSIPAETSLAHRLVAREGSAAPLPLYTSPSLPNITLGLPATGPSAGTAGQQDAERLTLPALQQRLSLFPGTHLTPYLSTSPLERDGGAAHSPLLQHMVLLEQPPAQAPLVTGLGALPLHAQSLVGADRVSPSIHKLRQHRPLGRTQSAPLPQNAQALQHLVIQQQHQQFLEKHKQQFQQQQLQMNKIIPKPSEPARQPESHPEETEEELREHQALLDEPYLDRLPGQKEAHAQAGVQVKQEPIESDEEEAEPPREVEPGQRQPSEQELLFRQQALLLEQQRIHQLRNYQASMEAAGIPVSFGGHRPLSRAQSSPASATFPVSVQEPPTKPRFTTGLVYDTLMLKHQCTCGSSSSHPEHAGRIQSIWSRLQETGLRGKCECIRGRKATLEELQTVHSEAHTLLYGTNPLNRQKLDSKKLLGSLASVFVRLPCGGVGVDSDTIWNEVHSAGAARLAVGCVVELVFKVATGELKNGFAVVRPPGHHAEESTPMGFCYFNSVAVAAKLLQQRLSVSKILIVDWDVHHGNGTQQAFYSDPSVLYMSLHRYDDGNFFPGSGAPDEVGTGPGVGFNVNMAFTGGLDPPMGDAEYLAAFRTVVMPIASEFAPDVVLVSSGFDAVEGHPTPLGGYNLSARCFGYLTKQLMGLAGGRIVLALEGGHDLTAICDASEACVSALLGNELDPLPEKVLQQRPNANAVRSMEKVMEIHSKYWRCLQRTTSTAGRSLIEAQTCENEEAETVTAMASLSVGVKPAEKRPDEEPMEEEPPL
Chain of Protein deacetylase HDAC6 (Q9UBN7 whole entry): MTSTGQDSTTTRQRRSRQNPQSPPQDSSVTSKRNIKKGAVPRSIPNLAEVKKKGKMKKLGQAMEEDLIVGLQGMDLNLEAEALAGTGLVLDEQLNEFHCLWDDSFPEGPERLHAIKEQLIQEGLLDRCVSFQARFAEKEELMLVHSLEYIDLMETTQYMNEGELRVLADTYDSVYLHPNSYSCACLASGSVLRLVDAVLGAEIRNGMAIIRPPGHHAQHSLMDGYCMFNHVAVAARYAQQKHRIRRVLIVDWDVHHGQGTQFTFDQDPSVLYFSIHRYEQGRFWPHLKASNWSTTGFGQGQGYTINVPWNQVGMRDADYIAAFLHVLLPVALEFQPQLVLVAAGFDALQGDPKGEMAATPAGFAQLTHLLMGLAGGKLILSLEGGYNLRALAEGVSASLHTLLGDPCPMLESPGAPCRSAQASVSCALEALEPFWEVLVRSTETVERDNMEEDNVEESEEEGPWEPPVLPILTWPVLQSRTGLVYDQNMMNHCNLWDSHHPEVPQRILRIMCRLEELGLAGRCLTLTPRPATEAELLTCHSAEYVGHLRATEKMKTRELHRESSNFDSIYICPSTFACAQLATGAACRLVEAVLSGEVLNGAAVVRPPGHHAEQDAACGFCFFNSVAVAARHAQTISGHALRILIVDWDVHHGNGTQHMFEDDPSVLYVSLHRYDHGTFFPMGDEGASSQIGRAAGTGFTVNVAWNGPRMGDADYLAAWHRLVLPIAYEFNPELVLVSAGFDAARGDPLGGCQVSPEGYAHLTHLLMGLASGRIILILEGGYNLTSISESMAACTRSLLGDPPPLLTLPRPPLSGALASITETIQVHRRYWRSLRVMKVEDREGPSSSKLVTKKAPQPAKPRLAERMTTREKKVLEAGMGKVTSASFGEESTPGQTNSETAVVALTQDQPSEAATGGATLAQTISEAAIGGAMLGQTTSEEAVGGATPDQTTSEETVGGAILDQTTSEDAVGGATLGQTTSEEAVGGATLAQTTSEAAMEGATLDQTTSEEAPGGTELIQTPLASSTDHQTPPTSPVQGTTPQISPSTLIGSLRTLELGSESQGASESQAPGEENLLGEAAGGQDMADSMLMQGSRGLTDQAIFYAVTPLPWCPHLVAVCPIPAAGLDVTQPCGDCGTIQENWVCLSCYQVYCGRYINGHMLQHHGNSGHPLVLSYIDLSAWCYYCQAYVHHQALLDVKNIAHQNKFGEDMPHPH
Chain of Histone deacetylase 9 (Q9UKV0 whole entry): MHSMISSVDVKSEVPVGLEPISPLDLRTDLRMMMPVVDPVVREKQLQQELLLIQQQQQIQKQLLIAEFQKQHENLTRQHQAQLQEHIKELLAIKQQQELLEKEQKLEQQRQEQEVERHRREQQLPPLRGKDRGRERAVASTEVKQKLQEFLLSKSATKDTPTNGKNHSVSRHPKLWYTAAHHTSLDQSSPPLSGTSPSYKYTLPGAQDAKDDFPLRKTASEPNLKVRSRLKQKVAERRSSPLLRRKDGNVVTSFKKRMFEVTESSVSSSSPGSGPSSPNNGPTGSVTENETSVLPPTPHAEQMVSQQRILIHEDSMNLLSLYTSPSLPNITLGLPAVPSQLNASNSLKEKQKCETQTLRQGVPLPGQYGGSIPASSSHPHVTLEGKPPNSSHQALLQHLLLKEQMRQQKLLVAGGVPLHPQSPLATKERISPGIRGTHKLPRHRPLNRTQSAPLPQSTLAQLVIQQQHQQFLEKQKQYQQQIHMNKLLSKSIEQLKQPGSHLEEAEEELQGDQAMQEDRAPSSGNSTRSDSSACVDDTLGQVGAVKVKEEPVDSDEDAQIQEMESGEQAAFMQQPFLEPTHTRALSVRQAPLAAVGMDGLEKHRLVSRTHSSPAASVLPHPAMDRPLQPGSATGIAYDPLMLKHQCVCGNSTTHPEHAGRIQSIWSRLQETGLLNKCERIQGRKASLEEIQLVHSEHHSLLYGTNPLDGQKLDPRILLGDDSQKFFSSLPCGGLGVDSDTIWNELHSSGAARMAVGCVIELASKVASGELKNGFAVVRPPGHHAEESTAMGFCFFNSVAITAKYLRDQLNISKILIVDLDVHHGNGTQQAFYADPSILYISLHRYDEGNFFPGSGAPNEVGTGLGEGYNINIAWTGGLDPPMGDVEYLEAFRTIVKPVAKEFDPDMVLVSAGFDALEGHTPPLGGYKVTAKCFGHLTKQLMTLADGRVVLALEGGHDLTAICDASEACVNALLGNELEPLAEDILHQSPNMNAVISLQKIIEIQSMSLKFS
Chain of Histone deacetylase 3 (O15379 whole entry): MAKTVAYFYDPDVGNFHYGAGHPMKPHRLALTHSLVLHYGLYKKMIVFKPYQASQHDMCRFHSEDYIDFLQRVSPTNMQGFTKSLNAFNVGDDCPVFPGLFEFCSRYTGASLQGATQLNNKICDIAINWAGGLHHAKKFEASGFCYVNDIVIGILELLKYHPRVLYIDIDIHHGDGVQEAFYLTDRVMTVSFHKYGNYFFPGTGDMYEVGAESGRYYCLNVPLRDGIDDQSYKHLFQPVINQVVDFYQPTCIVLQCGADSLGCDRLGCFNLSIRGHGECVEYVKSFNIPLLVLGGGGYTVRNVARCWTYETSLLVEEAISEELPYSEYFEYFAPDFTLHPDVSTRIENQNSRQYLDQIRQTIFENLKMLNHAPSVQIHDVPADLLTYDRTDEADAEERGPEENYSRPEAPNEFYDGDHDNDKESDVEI
Chain of Histone deacetylase 8 (Q9BY41 whole entry): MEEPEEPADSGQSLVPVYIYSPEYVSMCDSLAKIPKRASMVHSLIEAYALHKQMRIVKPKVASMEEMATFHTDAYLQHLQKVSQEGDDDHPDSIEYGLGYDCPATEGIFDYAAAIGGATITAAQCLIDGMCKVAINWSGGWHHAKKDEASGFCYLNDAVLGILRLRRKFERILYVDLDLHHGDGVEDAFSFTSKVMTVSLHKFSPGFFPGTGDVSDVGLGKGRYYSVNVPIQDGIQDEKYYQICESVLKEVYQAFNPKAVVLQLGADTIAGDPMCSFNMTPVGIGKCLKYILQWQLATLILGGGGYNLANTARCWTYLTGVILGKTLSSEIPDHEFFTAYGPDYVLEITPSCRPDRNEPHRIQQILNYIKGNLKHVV
Chain of Histone deacetylase 11 (Q96DB2 whole entry): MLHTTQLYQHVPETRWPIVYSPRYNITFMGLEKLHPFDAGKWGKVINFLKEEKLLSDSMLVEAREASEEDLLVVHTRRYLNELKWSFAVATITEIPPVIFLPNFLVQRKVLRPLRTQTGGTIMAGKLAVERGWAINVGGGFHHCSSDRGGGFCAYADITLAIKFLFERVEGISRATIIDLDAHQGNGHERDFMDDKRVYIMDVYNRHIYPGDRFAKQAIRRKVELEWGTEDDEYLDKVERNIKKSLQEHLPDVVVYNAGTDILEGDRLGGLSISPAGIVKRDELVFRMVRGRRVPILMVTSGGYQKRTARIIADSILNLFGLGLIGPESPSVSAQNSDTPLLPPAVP
Chain of Histone deacetylase 1 (Q13547 whole entry): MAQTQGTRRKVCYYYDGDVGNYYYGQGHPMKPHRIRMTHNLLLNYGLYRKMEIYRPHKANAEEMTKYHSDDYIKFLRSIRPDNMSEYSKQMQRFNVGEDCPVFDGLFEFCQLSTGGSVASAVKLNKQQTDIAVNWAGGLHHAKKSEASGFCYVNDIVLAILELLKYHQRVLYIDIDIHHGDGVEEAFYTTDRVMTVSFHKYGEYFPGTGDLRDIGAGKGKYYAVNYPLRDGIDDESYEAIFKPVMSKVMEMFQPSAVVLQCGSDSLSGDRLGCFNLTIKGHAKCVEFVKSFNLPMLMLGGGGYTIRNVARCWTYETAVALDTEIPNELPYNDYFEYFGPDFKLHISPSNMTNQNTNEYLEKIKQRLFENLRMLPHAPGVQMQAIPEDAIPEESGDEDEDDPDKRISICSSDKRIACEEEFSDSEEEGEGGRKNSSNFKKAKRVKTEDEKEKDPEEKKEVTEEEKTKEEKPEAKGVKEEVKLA

Compound: C[C@@H](O)[C@H]1C(=O)N2C(C(=O)O)=C(SCCNC=N)C[C@H]12 [IMIPENEM ANHYDROUS]
MIC50 [1]: 2 µg/mL (≈ 6.68 µM)
MIC90 [1]: 16 µg/mL (≈ 53.4 µM)

Compound: CC(C)(O/N=C(\C(=O)N[C@@H]1C(=O)N2C(C(=O)[O-])=C(C[n+]3ccccc3)CS[C@H]12)c1csc(N)n1)C(=O)O [CEFTAZIDIME]
MIC50 [1]: 4 µg/mL (≈ 7.32 µM)
MIC90 [1]: > 128 µg/mL

Compound: C[C@@H](N)[C@H](NC(=O)COc1ccc(N2CCCC2=O)cc1)C(=O)NO
IC50 [2]: 0.342 µM
MIC [3]: > 128 µg/mL
MIC [4]: > 128 µg/mL
MIC [5]: > 128 µg/mL

Compound: COLISTIN
MIC50 [1]: 0.5 µg/mL
MIC90 [1]: 2 µg/mL

Compound: CC#CCOc1ccc(C(=O)N[C@H](C(=O)NO)C(C)(C)N)cc1
IC50 [9]: > 30 µM
fraction unbound [10]: 0.779
MIC50 [1]: 1 µg/mL (≈ 3.13 µM)
MIC90 [1]: 2 µg/mL (≈ 6.26 µM)
fraction unbound [11]: 0.193
IC50 [12]: > 30 µM
IC50 [13]: > 30 µM
MIC [14]: 16 µg/mL (≈ 50.1 µM)
IC50 [15]: > 30 µM
IC50 [16]: > 30 µM
MIC [17]: 32 µg/mL (≈ 100 µM)
MIC [18]: 32 µg/mL (≈ 100 µM)
Activity [19]: 7.1 mg/kg/day
MIC [20]: 1 µg/mL (≈ 3.13 µM)
IC50 [21]: > 30 µM
MIC [22]: 1 to 2 µg/mL (≈ 3.13 to 6.26 µM)
IC50 [23]: > 30 µM
MIC [24]: > 128 µg/mL
MIC [25]: 2 µg/mL (≈ 6.26 µM)
fraction unbound [26]: 0.772
IC50 [27]: > 30 µM
CC50 at 72 h [6]: > 295 µM
IC50 [28]: > 30 µM
CC50 at 72 h [7]: > 295 µM
IC50 [29]: > 30 µM
IC50 [30]: > 30 µM
MIC [31]: 64 µg/mL (≈ 200 µM)
Activity [32]: Active
MIC [3]: 0.06 µg/mL (≈ 0.188 µM)
solubility [8]: > 327 µg/mL
MIC [4]: 0.25 µg/mL (≈ 0.783 µM)
MIC [33]: 16 µg/mL (≈ 50.1 µM)
MIC [34]: > 128 µg/mL
MIC [35]: 64 µg/mL (≈ 200 µM)
Activity [36]: 20 mg/kg/day
MIC [37]: 16 µg/mL (≈ 50.1 µM)
MIC [5]: 0.5 µg/mL (≈ 1.57 µM)

Compound: CCCCc1ccc(C(=O)N[C@H](C(=O)NO)[C@@H](C)N)cc1
IC50 [2]: 0.0375 µM
CC50 at 72 h [6]: 125 µM
CC50 at 72 h [7]: 42.3 µM
MIC [3]: 0.5 µg/mL (≈ 1.7 µM)
solubility [8]: > 293 µg/mL
MIC [4]: 1 µg/mL (≈ 3.41 µM)
MIC [5]: 8 µg/mL (≈ 27.3 µM)

Compound: C[C@@H](N)[C@H](NC(=O)c1ccc(C#Cc2ccccc2)cc1)C(=O)NO
fraction unbound [10]: 0.072
fraction unbound [11]: 0.081
IC50 [2]: 0.00356 µM
fraction unbound [26]: 0.086
CC50 at 72 h [7]: 29.5 µM
MIC [3]: 0.25 µg/mL (≈ 0.741 µM)
MIC [4]: 0.25 µg/mL (≈ 0.741 µM)
MIC [5]: 1 µg/mL (≈ 2.96 µM)

Compound: C[C@@H](N)[C@H](NC(=O)c1ccc(N2CCOCC2)cc1)C(=O)NO
IC50 [2]: 1.64 µM
MIC [3]: 16 µg/mL (≈ 49.6 µM)
MIC [4]: 32 µg/mL (≈ 99.3 µM)
MIC [5]: > 128 µg/mL

Further lines, with some results ahead:

IC50 [2]: 0.001 µM
MIC [3]: 1 µg/mL (≈ 2.5 µM)
MIC [4]: 32 µg/mL (≈ 80.1 µM)
MIC [5]: 128 µg/mL (≈ 320 µM)
Compound: CCc1ccc(-c2ccc(C(=O)N[C@H](C(=O)NO)[C@@H](C)NCC(=O)O)cc2)cc1

MIC [3]: 0.25 µg/mL (≈ 0.783 µM)
MIC [4]: 0.25 µg/mL (≈ 0.783 µM)
MIC [5]: 2 µg/mL (≈ 6.26 µM)
Compound: CC#CCOc1ccc(C(=O)NC(C(=O)NO)C(C)(C)N)cc1 (racemic)

IC50 [2]: 0.0197 µM
MIC [3]: 0.25 µg/mL (≈ 0.819 µM)
solubility [8]: 295 µg/mL (≈ 966 µM)
MIC [4]: 0.5 µg/mL (≈ 1.64 µM)
MIC [5]: 2 µg/mL (≈ 6.55 µM)
Compound: CC#CCOc1ccc(C(=O)N[C@H](C(=O)NO)[C@@H](C)N)cc1
CC50 at 72 h [6]: > 419 µM
CC50 at 72 h [7]: > 419 µM

IC50 [2]: 0.039 µM
MIC [3]: 0.25 µg/mL (≈ 0.696 µM)
MIC [4]: 1 µg/mL (≈ 2.78 µM)
MIC [5]: 16 µg/mL (≈ 44.5 µM)
Compound: CC#CCOc1ccc(C(=O)N[C@H](C(=O)NO)[C@@H](N)C(F)(F)F)cc1

MIC50 [1]: 16 µg/mL (≈ 21.4 µM)
MIC90 [1]: > 128 µg/mL
Compound: CC[C@H]1OC(=O)[C@H](C)[C@@H](O[C@H]2C[C@@](C)(OC)[C@@H](O)[C@H](C)O2)[C@H](C)[C@@H](O[C@@H]2O[C@H](C)C[C@H](N(C)C)[C@H]2O)[C@](C)(O)C[C@@H](C)CN(C)[C@H](C)[C@@H](O)[C@]1(C)O [AZITHROMYCIN]

IC50 [2]: 0.362 µM
MIC [3]: 2 µg/mL (≈ 6.04 µM)
MIC [4]: 4 µg/mL (≈ 12.1 µM)
MIC [5]: 32 µg/mL (≈ 96.6 µM)
Compound: CC#CCOc1ccc(C(=O)N[C@H](C(=O)NO)[C@H](N)C2CC2)cc1
